Data taken from ChEMBL document CHEMBL1155153, “Measurement of voriconazole activity against Candida albicans, C. glabrata, and C. parapsilosis isolates using time-kill methods validated by high-performance liquid chromatography” (2007).
Converted amounts (≈) assume the structure as drawn.

Experiments:
Format in all cases: functional
Nakaseomyces glabratus [1] = experiment: Antifungal activity against Candida glabrata isolate 1 assessed as maximum log cell kill at MIC after 24 hrs by time-kill method
Nakaseomyces glabratus [2] = experiment: Antifungal activity against Candida glabrata isolate 2 assessed as maximum log cell kill at 16 times MIC after >48 hrs by time-kill method
Candida parapsilosis [3] = experiment: Antifungal activity against Candida parapsilosis isolate 1 by Etest; details: Lodderomyces parapsilosis
How it was run: (§1)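 MIC by Etest, checked against the CLSI (NCCLS M27-A2) broth microdilution method. Both methods agreed within twofold.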

Candida albicans [4] = experiment: Antifungal activity against Candida albicans ATCC 90029 assessed as maximum log cell kill at 4 times MIC after >48 hrs by time-kill method
Nakaseomyces glabratus [5] = experiment: Antifungal activity against Candida glabrata isolate 2 assessed as maximum log cell kill at MIC after 24 to 48 hrs by time-kill method
Candida parapsilosis [6] = experiment: Antifungal activity against Candida parapsilosis isolate 1 assessed as maximum log cell kill at MIC after 24 to 48 hrs by time-kill method
Nakaseomyces glabratus [7] = experiment: Antifungal activity against Candida glabrata isolate 2 assessed as maximum log cell kill at 16 times MIC after 24 to 48 hrs by time-kill method
Nakaseomyces glabratus [8] = experiment: Antifungal activity against Candida glabrata isolate 2 assessed as maximum log cell kill at MIC after 24 hrs by time-kill method
Nakaseomyces glabratus [9] = experiment: Antifungal activity against Candida glabrata isolate 1 assessed as maximum log cell kill at 16 times MIC after 24 hrs by time-kill method
Candida parapsilosis [10] = experiment: Antifungal activity against Candida parapsilosis isolate 2 assessed as maximum log cell kill at 4 times MIC after 24 hrs by time-kill method
How it was run: (§2)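 Bloodstream isolate colonies from 48-h Sabouraud dextrose agar cultures were suspended in sterile water. […] Samples taken 0–72 h were plated for CFU. Value is the maximum log difference from drug-free control per time window. Run in duplicate.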

Candida parapsilosis [11] = experiment: Antifungal activity against Candida parapsilosis isolate 1 assessed as maximum log cell kill at 4 times MIC after 24 hrs by time-kill method
Candida parapsilosis [12] = experiment: Antifungal activity against Candida parapsilosis isolate 1 assessed as maximum log cell kill at 4 times MIC after >48 hrs by time-kill method
Nakaseomyces glabratus [13] = experiment: Antifungal activity against Candida glabrata isolate 2 assessed as maximum log cell kill at 4 times MIC after >48 hrs by time-kill method
Candida albicans [14] = experiment: Antifungal activity against Candida albicans ATCC 90029 assessed as maximum log cell kill at MIC after 24 to 48 hrs by time-kill method
Candida albicans [15] = experiment: Antifungal activity against Candida albicans ATCC 90029 assessed as maximum log cell kill at MIC after 24 hrs by time-kill method
Candida albicans [16] = experiment: Antifungal activity against Candida albicans SC5314 assessed as maximum log cell kill at 4 times MIC after 24 to 48 hrs by time-kill method
Candida parapsilosis [17] = experiment: Antifungal activity against Candida parapsilosis isolate 1 assessed as maximum log cell kill at 16 times MIC after 24 hrs by time-kill method
Candida albicans [18] = experiment: Antifungal activity against Candida albicans SC5314 assessed as maximum log cell kill at 16 times MIC after 24 to 48 hrs by time-kill method
Candida albicans [19] = experiment: Antifungal activity against Candida albicans SC5314 assessed as maximum log cell kill at MIC after 24 to 48 hrs by time-kill method
Candida albicans [20] = experiment: Antifungal activity against Candida albicans ATCC 90029 by Etest; how it was run: as §1
Nakaseomyces glabratus [21] = experiment: Antifungal activity against Candida glabrata isolate 1 assessed as maximum log cell kill at MIC after 24 to 48 hrs by time-kill method
Candida parapsilosis [22] = experiment: Antifungal activity against Candida parapsilosis isolate 2 assessed as maximum log cell kill at 16 times MIC after 24 to 48 hrs by time-kill method
Nakaseomyces glabratus [23] = experiment: Antifungal activity against Candida glabrata isolate 2 assessed as maximum log cell kill at 4 times MIC after 24 to 48 hrs by time-kill method
Candida albicans [24] = experiment: Antifungal activity against Candida albicans SC5314 assessed as maximum log cell kill at 4 times MIC after 24 hrs by time-kill method
Candida parapsilosis [25] = experiment: Antifungal activity against Candida parapsilosis isolate 2 assessed as maximum log cell kill at 4 times MIC after 24 to 48 hrs by time-kill method; how it was run: as §2
Nakaseomyces glabratus [26] = experiment: Antifungal activity against Candida glabrata isolate 1 assessed as maximum log cell kill at 4 times MIC after 24 to 48 hrs by time-kill method
Candida parapsilosis [27] = experiment: Antifungal activity against Candida parapsilosis isolate 1 assessed as maximum log cell kill at 16 times MIC after >48 hrs by time-kill method
Candida parapsilosis [28] = experiment: Antifungal activity against Candida parapsilosis isolate 2 by Etest; details: Lodderomyces parapsilosis
Nakaseomyces glabratus [29] = experiment: Antifungal activity against Candida glabrata isolate 2 assessed as maximum log cell kill at MIC after >48 hrs by time-kill method
Candida parapsilosis [30] = experiment: Antifungal activity against Candida parapsilosis isolate 1 assessed as maximum log cell kill at MIC after 24 hrs by time-kill method
Candida parapsilosis [31] = experiment: Antifungal activity against Candida parapsilosis isolate 2 assessed as maximum log cell kill at MIC after 24 to 48 hrs by time-kill method; how it was run: as §2
Candida parapsilosis [32] = experiment: Antifungal activity against Candida parapsilosis isolate 1 assessed as maximum log cell kill at 4 times MIC after 24 to 48 hrs by time-kill method
Nakaseomyces glabratus [33] = experiment: Antifungal activity against Candida glabrata isolate 2 assessed as maximum log cell kill at 16 times MIC after 24 hrs by time-kill method
Candida albicans [34] = experiment: Antifungal activity against Candida albicans ATCC 90029 assessed as maximum log cell kill at 16 times MIC after 24 to 48 hrs by time-kill method
Nakaseomyces glabratus [35] = experiment: Antifungal activity against Candida glabrata isolate 1 assessed as maximum log cell kill at 4 times MIC after 24 hrs by time-kill method
Candida albicans [36] = experiment: Antifungal activity against Candida albicans ATCC 90029 assessed as maximum log cell kill at MIC after >48 hrs by time-kill method
Candida albicans [37] = experiment: Antifungal activity against Candida albicans ATCC 90029 assessed as maximum log cell kill at 16 times MIC after 24 hrs by time-kill method
Candida albicans [38] = experiment: Antifungal activity against Candida albicans SC5314 assessed as maximum log cell kill at MIC after 24 hrs by time-kill method
Candida parapsilosis [39] = experiment: Antifungal activity against Candida parapsilosis isolate 2 assessed as maximum log cell kill at 4 times MIC after >48 hrs by time-kill method; how it was run: as §2
Candida albicans [40] = experiment: Antifungal activity against Candida albicans ATCC 90029 assessed as maximum log cell kill at 4 times MIC after 24 to 48 hrs by time-kill method
Candida parapsilosis [41] = experiment: Antifungal activity against Candida parapsilosis isolate 2 assessed as maximum log cell kill at MIC after 24 hrs by time-kill method; how it was run: as §2
Candida parapsilosis [42] = experiment: Antifungal activity against Candida parapsilosis isolate 2 assessed as maximum log cell kill at 16 times MIC after >48 hrs by time-kill method
Nakaseomyces glabratus [43] = experiment: Antifungal activity against Candida glabrata isolate 1 by Etest; how it was run: as §1
Nakaseomyces glabratus [44] = experiment: Antifungal activity against Candida glabrata isolate 1 assessed as maximum log cell kill at 4 times MIC after >48 hrs by time-kill method
Nakaseomyces glabratus [45] = experiment: Antifungal activity against Candida glabrata isolate 1 assessed as maximum log cell kill at 16 times MIC after 24 to 48 hrs by time-kill method
Candida albicans [46] = experiment: Antifungal activity against Candida albicans SC5314 by Etest; how it was run: as §1
Nakaseomyces glabratus [47] = experiment: Antifungal activity against Candida glabrata isolate 1 assessed as maximum log cell kill at 16 times MIC after >48 hrs by time-kill method
Candida parapsilosis [48] = experiment: Antifungal activity against Candida parapsilosis isolate 1 assessed as maximum log cell kill at MIC after >48 hrs by time-kill method
Nakaseomyces glabratus [49] = experiment: Antifungal activity against Candida glabrata isolate 1 assessed as maximum log cell kill at MIC after >48 hrs by time-kill method
Candida parapsilosis [50] = experiment: Antifungal activity against Candida parapsilosis isolate 2 assessed as maximum log cell kill at 16 times MIC after 24 hrs by time-kill method
Candida parapsilosis [51] = experiment: Antifungal activity against Candida parapsilosis isolate 2 assessed as maximum log cell kill at MIC after >48 hrs by time-kill method; how it was run: as §2
Candida albicans [52] = experiment: Antifungal activity against Candida albicans ATCC 90029 assessed as maximum log cell kill at 4 times MIC after 24 hrs by time-kill method
Nakaseomyces glabratus [53] = experiment: Antifungal activity against Candida glabrata isolate 2 by Etest; how it was run: as §1
Candida albicans [54] = experiment: Antifungal activity against Candida albicans ATCC 90029 assessed as maximum log cell kill at 16 times MIC after >48 hrs by time-kill method
Nakaseomyces glabratus [55] = experiment: Antifungal activity against Candida glabrata isolate 2 assessed as maximum log cell kill at 4 times MIC after 24 hrs by time-kill method
Candida parapsilosis [56] = experiment: Antifungal activity against Candida parapsilosis isolate 1 assessed as maximum log cell kill at 16 times MIC after 24 to 48 hrs by time-kill method
Candida albicans [57] = experiment: Antifungal activity against Candida albicans SC5314 assessed as maximum log cell kill at 16 times MIC after 24 hrs by time-kill method

`C[C@@H](c1ncncc1F)[C@](O)(Cn1cncn1)c1ccc(F)cc1F` [VORICONAZOLE] showed an LCK (Nakaseomyces glabratus [1]) of -0.43, an LCK (Nakaseomyces glabratus [2]) of -3.02 and an MIC (Candida parapsilosis [3]) of 0.008 µg/mL (≈ 0.0229 µM). For the same compound, the LCK (Candida albicans [4]) was -1.9, the LCK (Nakaseomyces glabratus [5]) was -2.23 and the LCK (Candida parapsilosis [6]) was -0.91. The LCK (Nakaseomyces glabratus [7]) was -2.49, the LCK (Nakaseomyces glabratus [8]) was -1.02 and the LCK (Nakaseomyces glabratus [9]) was -0.59. For the same compound, the LCK (Candida parapsilosis [10]) was -2.7, the LCK (Candida parapsilosis [11]) was -1.64 and the LCK (Candida parapsilosis [12]) was -2.37. It also gave an LCK (Nakaseomyces glabratus [13]) of -2.99, an LCK (Candida albicans [14]) of -1.77 and an LCK (Candida albicans [15]) of -1.23. For the same compound, the LCK (Candida albicans [16]) was -0.53, the LCK (Candida parapsilosis [17]) was -1.68 and the LCK (Candida albicans [18]) was -0.58. For the same compound, the LCK (Candida albicans [19]) was -0.56, the MIC (Candida albicans [20]) was 0.008 µg/mL (≈ 0.0229 µM) and the LCK (Nakaseomyces glabratus [21]) was -0.74. For the same compound, the LCK (Candida parapsilosis [22]) was -3.94, the LCK (Nakaseomyces glabratus [23]) was -2.39 and the LCK (Candida albicans [24]) was -0.51. For the same compound, the LCK (Candida parapsilosis [25]) was -2.13, the LCK (Nakaseomyces glabratus [26]) was -0.78 and the LCK (Candida parapsilosis [27]) was -2.69. The MIC (Candida parapsilosis [28]) was 0.016 µg/mL (≈ 0.0458 µM), the LCK (Nakaseomyces glabratus [29]) was -2.78 and the LCK (Candida parapsilosis [30]) was -0.99. It also gave an LCK (Candida parapsilosis [31]) of -1.03, an LCK (Candida parapsilosis [32]) of -2.67 and an LCK (Nakaseomyces glabratus [33]) of -1.15. The LCK (Candida albicans [34]) was -1.96, the LCK (Nakaseomyces glabratus [35]) was -0.49 and the LCK (Candida albicans [36]) was -1.63. The LCK (Candida albicans [37]) was -1.34, the LCK (Candida albicans [38]) was -0.61 and the LCK (Candida parapsilosis [39]) was -1.12. For the same compound, the LCK (Candida albicans [40]) was -1.84, the LCK (Candida parapsilosis [41]) was -1.86 and the LCK (Candida parapsilosis [42]) was -4.15. The MIC (Nakaseomyces glabratus [43]) was 0.19 µg/mL (≈ 0.544 µM), the LCK (Nakaseomyces glabratus [44]) was -1.08 and the LCK (Nakaseomyces glabratus [45]) was -1. The MIC (Candida albicans [46]) was 0.012 µg/mL (≈ 0.0344 µM), the LCK (Nakaseomyces glabratus [47]) was -1.17 and the LCK (Candida parapsilosis [48]) was -0.67. The LCK (Nakaseomyces glabratus [49]) was -0.99, the LCK (Candida parapsilosis [50]) was -3.93 and the LCK (Candida parapsilosis [51]) was -0.88. It also gave an LCK (Candida albicans [52]) of -1.34, an MIC (Nakaseomyces glabratus [53]) of 0.032 µg/mL (≈ 0.0916 µM) and an LCK (Candida albicans [54]) of -1.89. It also gave an LCK (Nakaseomyces glabratus [55]) of -1.1, an LCK (Candida parapsilosis [56]) of -2.74 and an LCK (Candida albicans [57]) of -0.54.
